UCH37 inh: blocks the human deubiquitinase UCH37. inhibition, % (test concentration not listed). Q9Y5K5. purified proteasome/UCH37, Ub-AMC cleavage fluorescence. 0.33% of 330,000 active;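 active means mean inhibition over replicate wells above about 20%, limit read from the data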;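 further: 0% = compound-free wells with enzyme and 100% = wells lacking proteasome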
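Material: human UCH37 enzyme supplied as purified proteasome complex / Amount: 0.15 nM proteasome as dispensed / Buffer or medium: pH 7.4 Tris-HCl (50 mM) with ovalbumin, ATP-MgCl2, DTT / Times: preincubation 30 min, reaction 25 min, room temperature / Technique: AMC fluorescence from Ub-AMC cleavage, excitation 355 nm, emission 460 nm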
MEKK2wt PB1 HTS: raises or lowers MEK5 binding to wildtype human MEKK2 PB1 domain. bead flow cytometry, Alexa488-MEK5 binding to MEKK2 WT; actives lie on both sides. binding response (% of control), % at 10 µM. 1.1% of 290,000 active; in the data active means binding response below about 67% or above about 130%
UBC13 polyUb: inhibitors of human UBC13 polyubiquitin chain formation | 0.47% of 330,000 active | AID 485273 | inhibition, % at 20 µM | TR-FRET | P61088; in the data active means inhibition above about 45%, passing the limit was not always enough
MEKK2 mut-MEK5: signal of MEK5 binding to mutant human MEKK2 PB1 domain; bead flow cytometry, Alexa488-MEK5 binding to MEKK2 mutant; percent response, % at 10 µM; 0.35% of 290,000 active; in the data active means percent response above about 24%, passing the limit was not always enough
MEKK3 PB1 HTS: modulators (inhibitors or enhancers) of MEK5 binding to human MEKK3 PB1 domain; Q99759; bead-based flow cytometry, Alexa488-MEK5 binding to MEKK3; actives lie on both sides; 0 = blocked by unlabeled MEK5, 100 = vehicle; binding response (% of control), % at 10 µM; 1.4% of 290,000 active; AID 1529;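 active means binding response more than 3 SD above or below the average of its plate-row segment, actives on both sides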;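 further: Alexa488 bead fluorescence after subtracting the streptavidin-only scavenger bead signal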
Target sequence (Q99759 whole entry, looked up, the tested form may be a part): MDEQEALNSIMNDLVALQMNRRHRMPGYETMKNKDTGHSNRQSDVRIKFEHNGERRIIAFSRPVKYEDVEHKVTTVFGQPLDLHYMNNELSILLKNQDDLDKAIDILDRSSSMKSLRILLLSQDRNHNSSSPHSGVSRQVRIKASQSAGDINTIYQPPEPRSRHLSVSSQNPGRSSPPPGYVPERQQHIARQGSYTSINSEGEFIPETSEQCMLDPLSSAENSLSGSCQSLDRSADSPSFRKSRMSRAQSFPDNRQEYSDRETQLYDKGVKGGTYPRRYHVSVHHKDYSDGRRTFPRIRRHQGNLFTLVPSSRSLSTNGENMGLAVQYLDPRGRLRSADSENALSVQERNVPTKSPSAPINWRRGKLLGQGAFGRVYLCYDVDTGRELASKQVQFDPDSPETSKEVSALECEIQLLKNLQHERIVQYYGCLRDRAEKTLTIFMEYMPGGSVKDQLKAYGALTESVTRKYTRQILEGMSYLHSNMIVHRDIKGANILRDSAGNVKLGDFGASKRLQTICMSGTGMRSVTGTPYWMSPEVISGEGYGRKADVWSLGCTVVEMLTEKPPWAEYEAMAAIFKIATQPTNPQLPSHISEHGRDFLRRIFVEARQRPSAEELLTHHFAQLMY
Apaf1 inhib: blocks human Apaf-1 apoptosome activity | reconstituted apoptosome caspase-3 activity, DEVD-Rh110 fluorescence | inhibition, % at 20 µM | 0.71% of 330,000 active; active means inhibition of at least 40% at 20 µM;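 further: plate controls were DMSO wells for no effect and DEVD-CHO caspase inhibitor wells for full effect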
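Medium: Hepes buffer, pH 7.5 / System: biochemical Apaf-1 apoptosome reconstitution / Measured by: Rh110 fluorescence, excitation 480 nm, emission 540 nm / Times: compound with Apaf-1, dATP, procaspase-3 30 min, then 50 min reaction, room temperature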
MEKK2wt confirm: raises or lowers MEK5 binding to wildtype human MEKK2, retest. 2.4% of 5,900 active. shares compounds with MEKK3 PB1 HTS. bead flow cytometry, Alexa488-MEK5 binding to MEKK2 WT; actives lie on both sides. binding response (% of control), % at 10 µM; in the data active means binding response below about 16% or above about 210%; inactive means in between
MEKK2mut-MEK5: signal of MEK5 binding to mutant human MEKK2, retest. 2% of 5,900 active. bead flow cytometry, Alexa488-MEK5 binding to MEKK2 mutant. percent response, % at 10 µM. shares compounds with MEKK3 PB1 HTS; in the data active means percent response mostly above about 71%, no sharp cut-off; inactive means mostly below about 38%;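 further: higher means compound restores mutant binding toward wildtype level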
MEKK3 confirm: MEKK3-MEK5 PB1 inhibition, single concentration confirmation; shares compounds with MEKK3 PB1 HTS; bead flow cytometry, Alexa488-MEK5 binding to MEKK3; hits give low values; binding response (% of control), % at 10 µM; 1.8% of 5,900 active; AID 1894;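 active means binding response below 72% of control, or above a set upper limit, though filed actives all read lower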;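 further: 100% = DMSO only wells and 0% = binding blocked by excess unlabeled MEK5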
The depositor's hits bear a star; x = no result shown; ! = not active in a repeat; [ ] = another dose, or the depositor's remark. This is a sample that favours compounds with a hit; in the whole collection about 3% have one here.

SMILES	UCH37 inh	MEKK2wt PB1 HTS	UBC13 polyUb	MEKK2 mut-MEK5	MEKK3 PB1 HTS	Apaf1 inhib	MEKK2wt confirm	MEKK2mut-MEK5	MEKK3 confirm
COCCNC(=O)CSc1ccccc1C(=O)NC1CCCc2ccccc21 (stereo not given)	-0.9	86.0	0.1	-16.0	83.0	4.9	x	x	x
CC1=C(C)CC(C(=O)Nc2nc(-c3ccc(C)cc3C)c(C)s2)C(C(=O)O)C1 (stereo not given)	0.9	104.0	-7.8	1.0	133.0*	5.7	104.0	3.0	101.0
O=C(CCc1nnc2n(Cc3ccc(F)cc3)c(=O)c3ccccc3n12)NCCCN1CCOCC1	2.0	100.0	-7.1	-2.0	100.0	17.7	x	x	x
COc1ccc(OCC(=O)Nn2c(-c3cccc(OC)c3)nc3ccccc3c2=O)cc1	1.6	89.0	-1.3	-3.0	83.0	-5.9	x	x	x
CCOc1ccc(NC(=O)CC2C(=O)N(c3ccc(OC)cc3)C(=S)N2Cc2ccccn2)cc1 (stereo not given)	0.8	93.0	-0.8	-7.0	96.0	5.0	x	x	x
COc1ccc(NC(=O)c2cn(CCC#N)nc2-c2cccs2)cc1	1.3	108.0	0.4	1.0	140.0*	4.6	104.0	4.0	104.0
Cc1cnn(-c2cc(N/N=C/c3ccc(F)cc3)ncn2)c1	x	103.0	-8.9	4.0	105.0	5.6	x	x	x
O=C(O)CSc1cc(NS(=O)(=O)c2ccc(Br)cc2)c2ccccc2c1O	x	104.0	x	6.0	105.0	x	x	x	x
CCOc1ccccc1NC(=O)NCc1cccnc1	1.2	49.0	-5.4	-16.0	43.0*[inhibitor]	1.6	96.0	-5.0	99.0
O=C(NC(=S)NCCC1=CCCCC1)c1cncc(Br)c1	0.6	106.0	4.7	0.0	152.0*	14.1	99.0	1.0	104.0
Cc1cc(N=Cc2c(O)n(-c3cccc(C(F)(F)F)c3)c(=O)c3ccccc23)no1	0.7	89.0	5.4	-3.0	86.0	-2.9	x	x	x
CCCCN1CCCCC1C(=O)Nc1c(C)cc(C)cc1C (stereo not given)	1.2	96.0	-11.4	-4.0	96.0	-0.6	x	x	x
CCN1CCCC1CNCc1cccc(OC)c1OCc1ccccc1 (stereo not given)	5.5	106.0	-10.7	4.0	102.0	2.0	x	x	x
CNCCCC12CCC(c3ccccc31)c1ccccc12	0.4	137.0*!	9.2	7.0	111.0	12.3	106.0	1.0	94.0
COc1ccc(C(=O)Nc2ccccc2C(=O)NCCCn2ccnc2)cc1	0.3	121.0	x	11.0	122.0*	x	111.0	8.0	108.0
Cc1ccc(NC(=O)c2ccc(NCCCN3CCC(C)CC3)c([N+](=O)[O-])c2)cc1F	4.3	158.0*	-3.7	23.0	105.0	-0.7	153.0	34.0	107.0
Cc1ccc(C2=NN(S(C)(=O)=O)C(c3ccc4nccnc4c3)C2)cc1 (stereo not given)	1.6	3.0*[inhibitor]	-5.3	6.0	94.0	0.3	92.0	-11.0	89.0
O=c1[nH]c(/C=C\c2cccc(F)c2)nc(O)c1[N+](=O)[O-]	13.9	101.0	-0.4	1.0	105.0	11.5	x	x	x
Clc1ccc(-c2nnc(-c3ccc4ccccc4c3)o2)cc1	-8.7	x	x	x	x	x	x	x	x
CCOC(=O)c1sc2cc([N+](=O)[O-])cc(SCC(C)C)c2c1N	1.9	16.0*	-33.9	28.0*	103.0	-19.4	112.0	6.0	101.0
CCN(CC(=O)Nc1ccc2c(c1)OCCO2)C(=O)CCOc1ccccc1	1.1	x	9.2	x	x	0.1	x	x	x
CCN(CC)CCn1c(C)nc2c(sc3nc4c(cc32)COC(C)(C)C4)c1=O	4.0	97.0	9.5	-8.0	93.0	-3.4	x	x	x
CC1(C)CC(=O)C(Sc2ccc(Br)cc2)=C(O)C1	0.2	84.0	7.7	-4.0	73.0*[inhibitor]	-8.6	98.0	-7.0	90.0
CCC1(C)Cc2ccccc2-c2nc(NCCO)[nH]c(=O)c21 (stereo not given)	-197.2	100.0	5.8	0.0	105.0	10.4	x	x	x
COc1ccc(C=NNc2ccccn2)cc1OC	12.8	x	x	x	x	x	x	x	x
SMILES	UCH37 inh	MEKK2wt PB1 HTS	UBC13 polyUb	MEKK2 mut-MEK5	MEKK3 PB1 HTS	Apaf1 inhib	MEKK2wt confirm	MEKK2mut-MEK5	MEKK3 confirm
Cc1ccc(C)n1-c1ccc(-c2ccnc(N)n2)cc1	-39.7	112.0	x	14.0	147.0*	x	104.0	5.0	100.0
O=C(NCC1CCCO1)C(c1cccnc1)N(C(=O)Cc1cccs1)c1ccccc1 (stereo not given)	5.5	-10.0*[inhibitor]	2.7	-24.0	-1.0*[inhibitor]	-5.7	102.0	5.0	104.0
CCc1noc(C)c1C(=O)OCC(=O)N(CCOC)c1c(N)n(Cc2ccccc2)c(=O)[nH]c1=O	3.4	x	-9.2	x	x	-0.4	x	x	x
Cc1cccc(NC(=O)c2cc[n+]([O-])cc2)c1C	2.9	96.0	-3.6	-5.0	100.0	1.0	x	x	x
Cc1ccc(C2CC(c3cccs3)=NN2S(=O)(=O)c2ccc(C)cc2)cc1 (stereo not given)	-0.1	61.0*[inhibitor]	5.4	9.0	102.0	-5.9	94.0	-1.0	101.0
O=C(C1=C[C@H](c2ccc(C(F)(F)F)cc2)C[C@H](OCCCCO)O1)N1CCOCC1	1.5	100.0	0.8	-3.0	82.0*[inhibitor]	-2.3	99.0	-3.0	98.0
